Like-named read-outs stand apart in the source and are kept apart here. Marks after values point to notes of the source that are not given here.
Assays:
[1] = Relaxivity in HEPES buffer in the absence of HSA; type: physicochemical; conditions: 50 mM HEPES buffer pH 7.4, 37 °C
Outline: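 Complex solid redissolved in 50 mM HEPES and filtered, with Gd concentration set by ICP-MS. Longitudinal relaxation (1/T1) measured at 0.47 and 1.41 T without HSA at 0.05-0.4 mM complex, in 50 mM HEPES pH 7.4 at 37 °C. r1 taken as slope of 1/T1 versus Gd concentration (mM). Error estimated at ±10% of value.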

[2] = target: T1, human serum albumin (HSA) (Homo sapiens, UniProt P02768); test: Ultrafiltration assay of binding to HSA; conditions: for % bound to 4.5% HSA: 0.1 mM probe, 4.5% w/v HSA in 50 mM HEPES, ultrafiltration; for binding to HSA on average: average of the diastereoisomers Gd(6a) and Gd(6b), 0.1 mM, 4.5% w/v HSA
Outline: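 Complex at a constant 0.1 mM (50 mM HEPES, concentration by ICP-MS) with 4.5% w/v HSA, ultrafiltered through a 5000 MW cutoff membrane. Compared against the filtrate of an HSA-free solution. Unbound and total Gd measured directly by ICP-MS, and binding given as percent bound to HSA. Error estimated at ±10%.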

[3] = target: T1, human serum albumin (HSA); test: Relaxivity in the presence of 4.5% w/v HSA; conditions: 50 mM HEPES buffer pH 7.4, 37 °C
Outline: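 Complex in 50 mM HEPES with 4.5% w/v HSA, pH 7.4, 37 °C, with Gd content quantified by ICP-MS. 1/T1 recorded at 0.47 and 1.41 T across several complex concentrations. Observed relaxivity is the slope of 1/T1 against Gd concentration (mM). Estimated error is ±10% of the measured value.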

[4] = target: T1, human serum albumin (HSA); test: T1 weighted MR image of samples with or without HSA; conditions: 0.1 mM compound, with or without 4.5 % w/v HSA
Outline: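 Samples of 0.1 mM compound, with or without 4.5% w/v HSA, imaged side by side with a T1-weighted sequence (TR/TE/flip angle 25 ms/4.7 ms/70°). Signal intensity read for each sample.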

[5] = target: T1, human serum albumin (HSA); conditions: 0.1 mM probe, 4.5% w/v HSA; cited from earlier work
[6] = absence of HSA, cited from earlier work
[7] = target: T1, human serum albumin (HSA); conditions: cited from earlier work

T1 sequence (P02768 25-609): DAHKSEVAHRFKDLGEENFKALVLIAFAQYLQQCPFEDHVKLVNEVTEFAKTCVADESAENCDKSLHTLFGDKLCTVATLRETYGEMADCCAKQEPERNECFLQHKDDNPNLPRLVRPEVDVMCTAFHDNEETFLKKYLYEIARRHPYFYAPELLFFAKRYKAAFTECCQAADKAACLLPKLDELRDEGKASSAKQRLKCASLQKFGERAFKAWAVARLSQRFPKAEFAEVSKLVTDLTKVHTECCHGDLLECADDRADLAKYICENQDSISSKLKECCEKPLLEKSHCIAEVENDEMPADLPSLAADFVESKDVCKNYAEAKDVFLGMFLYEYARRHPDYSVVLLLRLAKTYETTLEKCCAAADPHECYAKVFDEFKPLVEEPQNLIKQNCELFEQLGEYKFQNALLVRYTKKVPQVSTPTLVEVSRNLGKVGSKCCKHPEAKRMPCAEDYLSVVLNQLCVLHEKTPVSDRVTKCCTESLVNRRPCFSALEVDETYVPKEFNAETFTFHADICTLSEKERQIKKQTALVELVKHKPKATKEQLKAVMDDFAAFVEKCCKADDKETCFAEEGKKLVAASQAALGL

## C[C@H](NC(=O)C(CN1CCN(CC(=O)O)CCN(CC(=O)O)CCN(CC(=O)O)CC1)NC(=O)C(N)Cc1cc(I)c(O)c(I)c1)c1ccccc1 (single isomer, unassigned) [Gd(6a)]
[1]; 0.47T
  r1^free: 7.1 mM⁻¹ s⁻¹
[1]; 1.41T
  r1^free: 6.6 mM⁻¹ s⁻¹
[2]
  % bound to 4.5% HSA: 34%
  binding to HSA on average: 37%
[3]; 0.47T
  r1^obs 4.5% HSA: 18.5 mM⁻¹ s⁻¹
[3]; 1.41T
  r1^obs 4.5% HSA: 10.9 mM⁻¹ s⁻¹

## C[C@H](NC(=O)C(CN1CCN(CC(=O)O)CCN(CC(=O)O)CCN(CC(=O)O)CC1)NC(=O)C(N)Cc1cc(I)c(O)c(I)c1)c1ccccc1 (single isomer, unassigned) [Gd(6b)]
[1]; 0.47T
  r1^free: 6.8 mM⁻¹ s⁻¹
[1]; 1.41T
  r1^free: 6.1 mM⁻¹ s⁻¹
[2]
  % bound to 4.5% HSA: 39%
  binding to HSA on average: 37%
[3]; 0.47T
  r1^obs 4.5% HSA: 18.4 mM⁻¹ s⁻¹
[3]; 1.41T
  r1^obs 4.5% HSA: 11.7 mM⁻¹ s⁻¹

## C[C@H](NC(=O)C(N)CN1CCN(CC(=O)O)CCN(CC(=O)O)CCN(CC(=O)O)CC1)c1ccccc1 (stereo partly drawn) [Gd(2), 2,2′,2″-(10-(2-amino-3-oxo-3-(((S)-1-phenylethyl)amino)propyl)-1,4,7,10-tetraazacyclododecane-1,4,7-triyl)triacetic acid]
[1]; 0.47T
  r1^free: 4.8 mM⁻¹ s⁻¹
[1]; 1.41T
  r1^free: 3.9 mM⁻¹ s⁻¹
[2]
  % bound to 4.5% HSA: 7%
[3]; 0.47T
  r1^obs 4.5% HSA: 7.1 mM⁻¹ s⁻¹
[3]; 1.41T
  r1^obs 4.5% HSA: 5.9 mM⁻¹ s⁻¹

## NC(Cc1cc(I)c(O)c(I)c1)C(=O)NC(CN1CCN(CC(=O)O)CCN(CC(=O)O)CCN(CC(=O)O)CC1)C(=O)O (stereo not drawn) [Gd(4), 2,2′,2″-(10-(2-(2-amino-3-(4-hydroxy-3,5-diiodophenyl)propanamido)-2-carboxyethyl)-1,4,7,10-tetraazacyclododecane-1,4,7-triyl)triacetic acid]
[1]; 0.47T
  r1^free: 6.1 mM⁻¹ s⁻¹
[1]; 1.41T
  r1^free: 5.8 mM⁻¹ s⁻¹
[2]
  % bound to 4.5% HSA: 20%
[3]; 0.47T
  r1^obs 4.5% HSA: 23.7 mM⁻¹ s⁻¹
[3]; 1.41T
  r1^obs 4.5% HSA: 17.4 mM⁻¹ s⁻¹

## COC(=O)CNC(=O)C(CN1CCN(CC(=O)O)CCN(CC(=O)O)CCN(CC(=O)O)CC1)NC(=O)C(N)Cc1cc(I)c(O)c(I)c1 (stereo not drawn) [Gd(5), 2,2′,2″-(10-(2-(2-amino-3-(4-hydroxy-3,5-diiodophenyl)propanamido)-3-((2-methoxy-2-oxoethyl)amino)-3-oxopropyl)-1,4,7,10-tetraazacy-clododecane-1,4,7-triyl)triacetic acid]
[1]; 0.47T
  r1^free: 6.9 mM⁻¹ s⁻¹
[1]; 1.41T
  r1^free: 6.3 mM⁻¹ s⁻¹
[2]
  % bound to 4.5% HSA: 25%
[3]; 0.47T
  r1^obs 4.5% HSA: 20.9 mM⁻¹ s⁻¹
[3]; 1.41T
  r1^obs 4.5% HSA: 16.7 mM⁻¹ s⁻¹

## O=C([O-])CN(CCN(CC(=O)[O-])C[C@H](COP(=O)([O-])OC1CCC(c2ccccc2)(c2ccccc2)CC1)N(CC(=O)[O-])CC(=O)[O-])CC(=O)[O-].[Gd+3].[H+].[H+].[H+] [MS-325, gadofosveset]
[4]
  signal / contrast in T1 weighted image with versus without HSA: increased signal in presence of HSA
[5]
  % bound to 4.5% HSA: 88% ^a
[6]; 0.47T
  r1^free: 6.6 ^a mM^−1s^−1
[6]; 1.41T
  r1^free: 5.5 ^a mM^−1s^−1
[7]; 0.47T
  r1^obs 4.5% HSA: 42 ^a mM^−1s^−1
[7]; 1.41T
  r1^obs 4.5% HSA: 23.8 ^a mM^−1s^−1

— article PMC3656968 (Journal of medicinal chemistry, 2013)
